Assay outcomes as filed in PubChem BioAssay.
TRPC4 block = inhibitors of mouse TRPC4 channel, primary screen, Fluo4 calcium, HEK293 TRPC4beta/mu-opioid cells | DAMGO-evoked Fluo4 calcium flux; stronger effect = lower value | AID 2247, 2010 | actives 0.39% (n = 300,000) | B-score at 10 µM;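 active = B-score over 3 SD under the library average, no early fluorescence shift, positive overall ratio signal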
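Assay system: Stable TRPC4beta/mu-opioid receptor HEK293 cells | Reagent: DAMGO in two steps, submaximal then maximal | Compound dosing: Single concentration per test compound | Signal: Fluo4 Ca2+ flux fluorescence | Evaluation: Per-well B score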
TRPC6 inhibitor = mouse TRPC6 channel inhibitors, primary screen, cell-based, HEK293, membrane potential dye; B-score at 10 µM; Short transient receptor potential channel 6 (Mus musculus), Q61143; ACh-evoked depolarization; stronger effect = lower value; actives 1.1% (n = 310,000); AID 2553, 2010;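 active = B-score under library mean minus 3 SD, initial fluorescence not abnormally high, positive integrated signal ratio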;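 note: B-score derived from integrated fluorescence ratio over the kinetic read; more negative B-score means stronger inhibition of depolarization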
Target sequence (Q61143 whole entry, looked up): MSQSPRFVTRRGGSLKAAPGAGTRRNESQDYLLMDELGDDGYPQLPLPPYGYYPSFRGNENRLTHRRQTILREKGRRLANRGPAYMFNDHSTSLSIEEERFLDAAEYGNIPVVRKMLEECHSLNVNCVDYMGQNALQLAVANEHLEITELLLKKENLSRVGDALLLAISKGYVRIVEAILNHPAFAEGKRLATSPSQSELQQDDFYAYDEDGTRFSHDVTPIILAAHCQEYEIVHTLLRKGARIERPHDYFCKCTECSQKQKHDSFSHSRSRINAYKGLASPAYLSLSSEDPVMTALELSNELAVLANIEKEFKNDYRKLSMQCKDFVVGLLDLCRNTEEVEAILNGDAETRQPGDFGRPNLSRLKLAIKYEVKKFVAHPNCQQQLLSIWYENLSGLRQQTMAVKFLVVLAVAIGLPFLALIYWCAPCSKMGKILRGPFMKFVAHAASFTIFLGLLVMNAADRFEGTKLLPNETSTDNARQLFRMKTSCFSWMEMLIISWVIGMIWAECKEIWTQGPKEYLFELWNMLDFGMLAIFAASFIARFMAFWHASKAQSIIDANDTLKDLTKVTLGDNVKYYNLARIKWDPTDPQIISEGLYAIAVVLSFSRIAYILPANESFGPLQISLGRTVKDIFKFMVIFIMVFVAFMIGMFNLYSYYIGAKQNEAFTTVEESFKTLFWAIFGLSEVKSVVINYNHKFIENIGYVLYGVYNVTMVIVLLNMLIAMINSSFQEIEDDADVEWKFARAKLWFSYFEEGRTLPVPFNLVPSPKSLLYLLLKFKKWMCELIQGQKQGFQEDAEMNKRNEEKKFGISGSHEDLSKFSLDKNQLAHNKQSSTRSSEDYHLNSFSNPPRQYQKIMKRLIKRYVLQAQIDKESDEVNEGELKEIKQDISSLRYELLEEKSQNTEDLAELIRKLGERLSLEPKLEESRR
TRPC6 act = mouse TRPC6 channel activators, primary screen, cell-based, HEK293, membrane potential dye. Short transient receptor potential channel 6 (Mus musculus), Q61143. HEK293-TRPC6 membrane potential dye fluorescence; stronger effect = higher value. B-score at 10 µM. actives 0.13% (n = 310,000). AID 2550, 2010;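 active = B-score of the integrated fluorescence ratio above library mean plus 3 SD, and starting fluorescence ratio within library mean plus 5 SD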;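 note: higher score means more depolarization so channel activation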
TRPC4 agonist = activators of mouse TRPC4 channel, primary screen, Fluo4 calcium, HEK293 TRPC4beta/mu-opioid cells; actives 0.49% (n = 310,000); B-score at 10 µM; AID 2237, 2010; Fluo4 calcium fluorescence; stronger effect = higher value; Short transient receptor potential channel 4 (Mus musculus), Q9QUQ5;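 active = B-score above 5 SD of library B-scores, and initial fluorescence ratio not above library mean plus 5 SD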;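 note: positive B-score marks a calcium rise read as TRPC4 activation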
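Incubation: 45 min room-temperature Fluo4 loading, 110 s read / System: HEK293 cells stably co-expressing mouse TRPC4beta and mu-opioid receptor / Signal: Fluo4 fluorescence, kinetic / Control set: buffer (low) and maximal DAMGO (high) / Measure: integrated baseline-normalised fluorescence ratio, converted to per-well B score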
TRPC4 potent = positive allosteric modulators of TRPC4, primary screen, cell-based, mouse TRPC4beta, HEK293 mu-opioid, Fluo-4 calcium. B-score at 10 µM. DAMGO EC20, Fluo-4 Ca2+ flux; stronger effect = higher value. actives 0.42% (n = 310,000);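 active = B-score of calcium response area above 5 SD of library B-scores, with initial fluorescence ratio within 5 SD of library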;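 note: B-score of integrated fluorescence ratio over time as area under calcium response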
TRPC4 sel inh 2 = mouse TRPC4 off-target activity of TRPC6 inhibitors, second screen. shares compounds with TRPC6 inhibitor. HEK293 TRPC4/MOR, membrane potential dye fluorescence; channel activated by saturating DAMGO dose. inhibition, % at 10 µM. actives 42% (n = 920). AID 2776;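 active = compounds whose fluorescence signal differed from control wells by over 3 SD, either direction, in both duplicate plates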
TRPC4 spec = mouse TRPC4 modulation by TRPC6 hits, confirmation, selectivity assay for TRPC6 inhibitor project, cell-based, HEK293 TRPC4/mu-opioid, membrane potential dye; shares compounds with TRPC6 inhibitor; membrane potential fluorescence; activity change, negative = inhibition, % at 10 µM; actives 61% (n = 920);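 active = rise or fall in signal beyond 3 SD of buffer-only wells in both replicate plates, either sign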;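 note: integrated kinetic ratio of fluorescence range over baseline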
HEK293 MPD ctr 2-1 = nonspecific membrane potential effects, parental HEK293, confirmation, counter-screen for TRPC6 inhibitor project, cell-based, second counter screen; shares compounds with TRPC6 inhibitor; parental HEK293 membrane potential dye fluorescence; maximal acetylcholine challenge after compound addition; signal change vs control, % at 10 µM; actives 31% (n = 920);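 active = membrane potential signal moving either way by over 3 SD of the maximum-effect control, in both duplicate plates, meaning non-specific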
HEK293 MPD ctr-1 = membrane potential modulation in parental HEK293, confirmation, counter-screen for TRPC6 inhibitor project, cell-based; shares compounds with TRPC6 inhibitor; parental HEK293 membrane potential dye fluorescence; membrane potential signal change, % at 10 µM; actives 60% (n = 920); AID 2780, 2010;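 active = membrane potential signal shifting up or down by more than 3 SD of buffer-only wells, on both duplicate plates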
HEK293 MPD ctr-2 = parental HEK293 membrane potential modulation, confirmation, counter-screen for TRPC6 modulator project, cell-based | shares compounds with TRPC6 inhibitor | membrane potential dye fluorescence | membrane potential signal change, % at 10 µM | actives 51% (n = 2,400) | AID 488924, 2010;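 active = membrane potential signal moves up or down beyond 5 SD from buffer-only wells, on both duplicate plates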
HEK293 MPD ctr 2-2 = second check of TRPC6 modulator effects in parental HEK293 cells; shares compounds with TRPC6 inhibitor; membrane potential dye fluorescence; after compound, maximal acetylcholine stimulation; inhibition, % at 10 µM; actives 14% (n = 2,400); AID 488926;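 active = membrane potential signal drops by more than 5 SD from the mean control signal, in both duplicate plates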;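 note: plate controls were acetylcholine ECmax control wells for no effect and buffer only wells for full effect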
TRPC4/MOR mod = TRPC4 modulation by TRPC6 hit compounds, confirmation, selectivity assay for TRPC6 modulator project, cell-based, HEK293 TRPC4/mu-opioid, membrane potential dye, mouse. shares compounds with TRPC6 inhibitor. membrane potential fluorescence. percent change from control (negative = decrease, positive = increase), % at 10 µM. actives 69% (n = 2,400). AID 488927, 2010;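 active = membrane potential signal moved up or down beyond 5 SD of buffer control wells, in both duplicate plates, actives on both sides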;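 note: plate controls were assay buffer wells for no effect and DAMGO maximal-effect wells for full effect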
TRPC4/MOR inh 2 = mouse TRPC4 off-target activity of TRPC6 modulators, second screen; HEK293 TRPC4/mu-opioid, membrane potential dye fluorescence; stimulated with maximal-effect DAMGO; inhibition, % at 10 µM; shares compounds with TRPC6 inhibitor; actives 55% (n = 2,400);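 active = drop in membrane potential signal beyond 5 SD of the control wells in both duplicate plates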;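 note: TRPC4 counter screen for TRPC6 hits run under conditions tuned for TRPC6 not TRPC4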
TRPC6 inh conf = mouse TRPC6 channel inhibitors, confirmation, HEK293 cells, membrane potential dye, duplicate | shares compounds with TRPC6 inhibitor | ACh-evoked depolarization | inhibition, % at 10 µM | actives 43% (n = 3,300);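 active = fluorescence ratio falls more than 5 SD below the full-stimulation control mean, in both duplicate runs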;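 note: integrated fluorescence ratio of peak minus minimum over baseline after agonist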
TRPC6 act confirm = mouse TRPC6 channel activators, confirmation, HEK293 cells, membrane potential dye, duplicate | shares compounds with TRPC6 inhibitor | HEK293-TRPC6 membrane potential dye fluorescence, FDSS | activation, % at 10 µM | actives 11% (n = 2,800) | AID 488961, 2010;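 active = ratio signal rise beyond 5 SD above unstimulated control wells' mean, seen in both duplicate runs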;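 note: plate controls were buffer EC0 wells for no effect and acetylcholine ECmax response for full effect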
An asterisk follows results filed as active. This is a sample that favours compounds with a hit; in the whole collection about 2.3% have one here.

What do the screens show for `COC(=O)CCC(=O)OC1(C)C(=O)C=C2C=C(C3CC3)N(CCc3ccccn3)C=C2C1=O` (configuration not stated)?
TRPC4 block: inactive; TRPC6 inhibitor: inactive; TRPC6 act: inactive; TRPC4 agonist: inactive; TRPC4 potent: inactive

What do the screens show for `CS(=O)(=O)NCCC1=CCCCC1`?
TRPC4 block: inactive; TRPC6 inhibitor: inactive; TRPC6 act: inactive; TRPC4 agonist: inactive; TRPC4 potent: inactive

How did CCN(CC)C(=O)c1csc(Nc2ccc(C)cc2)n1 do in these assays?
TRPC4 block: inactive; TRPC6 inhibitor: -5.8*; TRPC6 act: inactive; TRPC4 agonist: inactive; TRPC4 potent: inactive; HEK293 MPD ctr-2: inactive; HEK293 MPD ctr 2-2: inactive; TRPC4/MOR mod: inactive; TRPC4/MOR inh 2: inactive; TRPC6 inh conf: inactive; TRPC6 act confirm: inactive

Results for CCN(CC)CCSc1nnc2c3ccccc3n(Cc3ccccc3)c2n1 ?
TRPC4 block: inactive; TRPC6 inhibitor: -8.2*; TRPC6 act: inactive; TRPC4 agonist: inactive; TRPC4 potent: inactive; TRPC4 sel inh 2: 21%*; TRPC4 spec: 12%*; HEK293 MPD ctr 2-1: inactive; HEK293 MPD ctr-1: -230%*; TRPC6 inh conf: 66%*; TRPC6 act confirm: inactive

How did Cc1ccc(C(=O)c2ccccc2C(=O)OCC(=O)Nc2cccc([N+](=O)[O-])c2)cc1 do in these assays?
TRPC4 block: inactive; TRPC6 inhibitor: -6.5*; TRPC6 act: inactive; TRPC4 agonist: inactive; TRPC4 potent: inactive; HEK293 MPD ctr-2: inactive; HEK293 MPD ctr 2-2: inactive; TRPC4/MOR mod: inactive; TRPC4/MOR inh 2: inactive; TRPC6 inh conf: inactive; TRPC6 act confirm: inactive

What do the screens show for `CCOC(=O)N1CCN(C(=O)c2cccc(NS(=O)(=O)c3ccc(F)c(F)c3)c2)CC1`?
TRPC4 block: inactive; TRPC6 inhibitor: inactive; TRPC6 act: inactive; TRPC4 agonist: inactive; TRPC4 potent: inactive

Results for CC(C)c1ccccc1NC(=O)CNCCOc1ccccc1F ?
TRPC4 block: inactive; TRPC6 inhibitor: inactive; TRPC6 act: inactive; TRPC4 agonist: inactive; TRPC4 potent: inactive

How did COc1cc(/C=N/NC(=O)CNC(=O)c2ccccc2)ccc1OC(=O)c1cccs1 do in these assays?
TRPC4 block: inactive; TRPC6 inhibitor: -7.6*; TRPC6 act: 13*; TRPC4 agonist: inactive; TRPC4 potent: inactive; HEK293 MPD ctr-2: inactive; HEK293 MPD ctr 2-2: inactive; TRPC4/MOR mod: inactive; TRPC4/MOR inh 2: inactive; TRPC6 inh conf: inactive; TRPC6 act confirm: 82%*

What do the screens show for `N#CC1=C(N)C(C#N)(C#N)C(c2ccc[nH]2)C2CCCC=C12` (configuration not stated)?
TRPC4 block: inactive; TRPC6 inhibitor: inactive; TRPC6 act: inactive; TRPC4 agonist: inactive; TRPC4 potent: inactive

What do the screens show for `CCOC(=O)C1=C(COC(=O)Cc2ccc(Br)cc2)NC(=O)NC1C` (configuration not stated)?
TRPC4 block: inactive; TRPC6 inhibitor: inactive; TRPC6 act: inactive; TRPC4 agonist: inactive; TRPC4 potent: inactive

Results for COC(=O)N1CCN(c2ccc(Cl)c(Cl)c2)CC1 ?
TRPC4 block: inactive; TRPC6 inhibitor: -6.3*; TRPC6 act: inactive; TRPC4 agonist: inactive; TRPC4 potent: inactive; HEK293 MPD ctr-2: inactive; HEK293 MPD ctr 2-2: inactive; TRPC4/MOR mod: 8.0%*; TRPC4/MOR inh 2: 37%*; TRPC6 inh conf: inactive; TRPC6 act confirm: inactive

Results for CCOc1ccc(NC(=O)N(CCN(C)C)C(C)c2cccnc2)cc1 (configuration not stated) ?
TRPC4 block: inactive; TRPC6 inhibitor: inactive; TRPC6 act: inactive; TRPC4 agonist: inactive; TRPC4 potent: inactive

What do the screens show for `O=C(NC1CCN(Cc2ccccc2)CC1)C1COc2ccccc2O1` (configuration not stated)?
TRPC4 block: inactive; TRPC6 inhibitor: -5.7*; TRPC6 act: inactive; TRPC4 agonist: inactive; TRPC4 potent: inactive; HEK293 MPD ctr-2: 104%*; HEK293 MPD ctr 2-2: 86%*; TRPC4/MOR mod: 12%*; TRPC4/MOR inh 2: 29%*; TRPC6 inh conf: 72%*
